# Assay results reported in ChEMBL document CHEMBL1128606, “Nucleosides and nucleotides. 141. Chemical stability of a new antitumor nucleoside, 2'-C-cyano-2'-deoxy-1-beta-D-arabino-pentofuranosylcytosine in alkaline medium: formation of 2'-C-cyano-2'-deoxy-1-beta-D-ribo-pentofuranosylcytosine and its antitumor activity” (J Med Chem, 1995).
# How the values were obtained:
# [1] = Kinetic parameter of epimerization at a salt concentration (0.01 M) of in Tris.HCl buffer(pH 9.0) and 37 degree C (or )in RMPI 1640 cell culture medium containing 10%FCS; assay type: ADME, cell-based; conditions: rmpi 1640, pH 9
# Outline: (§1)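 Starting nucleoside (3 mg, 0.012 mmol) in 1 mL Tris-HCl (pH 7.5–10.3; 10 mM unless salt varied to 0.01–1 M at pH 9.0) or RPMI 1640 with 10% FCS, 37 °C. Timed samples analyzed by C-18 HPLC, 2.5% aqueous MeOH, 254 nm; peak areas corrected by ε. Rate constants k12, k21, k13, k23 obtained by nonlinear least-squares fit to compartment model; t1/2 reported.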
# [2] = Kinetic parameter of epimerization at a salt concentration (0.1 M) of in Tris.HCl buffer(pH 9.0) and 37 degree C (or )in RMPI 1640 cell culture medium containing 10%FCS; assay type: ADME, cell-based; conditions: rmpi 1640, pH 9; outline: as §1
# [3] = Kinetic parameter of epimerization at a salt concentration (1 M) of in Tris.HCl buffer(pH 9.0) and 37 degree C (or )in RMPI 1640 cell culture medium containing 10%FCS; assay type: ADME, cell-based; conditions: rmpi 1640, pH 9; outline: as §1
# [4] = Kinetic parameter of epimerization in Tris.HCl buffer at a pH 10.0 (or )in RMPI 1640 cell culture medium containing 10%FCS; assay type: ADME, cell-based; conditions: rmpi 1640, pH 10; outline: as §1
# [5] = Kinetic parameter of epimerization in Tris.HCl buffer at a pH 7.5 (or )in RMPI 1640 cell culture medium containing 10%FCS; assay type: ADME, cell-based; conditions: rmpi 1640, pH 7.5; outline: as §1
# [6] = Kinetic parameter of epimerization in Tris.HCl buffer at a pH 8.0 (or )in RMPI 1640 cell culture medium containing 10%FCS; assay type: ADME, cell-based; conditions: rmpi 1640, pH 8; outline: as §1
# [7] = Kinetic parameter of epimerization in Tris.HCl buffer at a pH 9.0 (or )in RMPI 1640 cell culture medium containing 10%FCS; assay type: ADME, cell-based; conditions: rmpi 1640, pH 9; outline: as §1
# [8] = Kinetic parameter of epimerization in Tris.HCl buffer at a pH 9.6 (or )in RMPI 1640 cell culture medium containing 10%FCS; assay type: ADME, cell-based; conditions: rmpi 1640, pH 9.6; outline: as §1
# [9] = Kinetic parameter of epimerization in Tris.HCl buffer at a pH 10.0(or )in RMPI 1640 cell culture medium containing 10%FCS; assay type: ADME, cell-based; conditions: rmpi 1640, pH 10; outline: as §1
# [10] = Degradation of CNDAC at 0.01 M concentration in Tris-degrees C; assay type: ADME; conditions: Tris buffer; outline: as §1
# [11] = Degradation of CNDAC at 0.1 M concentration in Tris-degrees C; assay type: ADME; conditions: Tris buffer; outline: as §1
# [12] = Degradation of CNDAC at 10 pH in Tris-degrees C; assay type: ADME; conditions: Tris buffer, pH 10; outline: as §1
# [13] = Degradation of CNDAC at 7.5 pH in Tris-degrees C; assay type: ADME; conditions: Tris buffer, pH 7.5; outline: as §1
# [14] = Degradation of CNDAC at 8 pH in Tris-degrees C; assay type: ADME; conditions: Tris buffer, pH 8; outline: as §1
# [15] = Degradation of CNDAC at 9 pH in Tris-degrees C; assay type: ADME; conditions: Tris buffer, pH 9; outline: as §1
# [16] = Degradation of CNDAC at 9.6 pH in Tris-degrees C; assay type: ADME; conditions: Tris buffer, pH 9.6; outline: as §1
# MKN-74 [17] = test: In Vitro cell growth inhibitory activity of CNDAC Stomach Carcinoma MKN-74 (1*10e3) cell lines on 20-min exposure; assay type: functional, cell-based, Homo sapiens
# Outline: (§2)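 MTT assay. Cells seeded (WiDr 5×10^2, SBC-5 2.5×10^2, MKN-74 1×10^3 per well), 24 h preincubation at 37 °C, 5% CO2. Graded drug concentrations added in tetraplicate for 20 min or 48 h, then washed three times with medium and cultured to 6 days from drug addition. MTT 1 mg/mL for 4 h, DMSO solubilization, A540. IC50 read graphically from dose-response curve.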
# MKN-74 [18] = test: In Vitro cell growth inhibitory activity of CNDAC Stomach Carcinoma MKN-74 (1*10e3) cell lines on 48-h exposure; assay type: functional, cell-based, Homo sapiens; outline: as §2
# Mus musculus [19] = test: In vivo antileukemic activity of CNDAC against P388 mouse leukemic cells by ip administration of dose 100 (mg/kg/day); assay type: functional
# Outline: (§3)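 Female CDF1 mice, 6 weeks old (n = 6), implanted ip with 1×10^6 viable P388 cells maintained by weekly ip passage in DBA/2 mice. Drug in saline (0.1 mL/10 g body weight) given ip on days 1–5. T/C is treated vs untreated median survival time. Weight change is day 7 minus day 1 average.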
# Mus musculus [20] = test: In vivo antileukemic activity of CNDAC against P388 mouse leukemic cells by ip administration of dose 200 (mg/kg/day); assay type: functional; outline: as §3
# Mus musculus [21] = test: In vivo antileukemic activity of CNDAC against P388 mouse leukemic cells by ip administration of dose 50 (mg/kg/day); assay type: functional; outline: as §3
# Mus musculus [22] = test: In vivo antileukemic activity of CNDAC against P388 mouse leukemic cells by ip administration of dose 25 (mg/kg/day); assay type: functional; outline: as §3
# SBC-5 [23] = test: In Vitro cell growth inhibitory activity of CNDAC against Small Cell Lung Carcinoma-5 (2.5*10e2) cells on 20-min exposure; assay type: functional, cell-based; conditions: Homo sapiens, SBC-5, 20 min; outline: as §2
# SBC-5 [24] = test: In Vitro cell growth inhibitory activity of CNDAC against Small Cell Lung Carcinoma-5 (2.5*10e2) cells on 48-h exposure; assay type: functional, cell-based, Homo sapiens; outline: as §2
# WiDr [25] = test: In Vitro cell growth inhibitory activity of CNDAC against Human Colon Carcinoma WiDr 5*10e2 cells on 20- min exposure; assay type: functional, cell-based; outline: as §2
# WiDr [26] = test: In Vitro cell growth inhibitory activity of CNDAC against Human Colon Carcinoma WiDr 5*10e2 cells on 48-h exposure; assay type: functional, cell-based; outline: as §2
# [27] = Degradation of CNDAC at 1 M concentration in Tris-degrees C; assay type: ADME; conditions: Tris buffer; outline: as §1
structure (smiles),measurement,setting,value
N#C[C@H]1[C@H](O)[C@@H](CO)O[C@H]1n1ccc(N)nc1=O (stereo in doubt; form 1) [TAS-109],K12,[1],0.88 h⁻¹
same,K13+K23,[1],0.09 h⁻¹
same,K21,[1],0.6 h⁻¹
same,K12,[2],1.88 h⁻¹
same,K13+K23,[2],0.19 h⁻¹
same,K21,[2],1.16 h⁻¹
same,K12,[3],2.31 h⁻¹
same,K13+K23,[3],0.3 h⁻¹
same,K21,[3],1.35 h⁻¹
same,K12,[4],6.18 h⁻¹
same,K13+K23,[4],0.69 h⁻¹
same,K12,[5],0.062 h⁻¹
same,K13+K23,[5],0.009 h⁻¹
same,K21,[5],0.037 h⁻¹
same,K12,[6],0.22 h⁻¹
same,K13+K23,[6],0.02 h⁻¹
same,K21,[6],0.14 h⁻¹
same,K12,[7],0.88 h⁻¹
same,K13+K23,[7],0.09 h⁻¹
same,K21,[7],0.6 h⁻¹
same,K12,[8],2.14 h⁻¹
same,K13+K23,[8],0.26 h⁻¹
same,K21,[8],1.41 h⁻¹
same,K21,[9],4.07 h⁻¹
same,half-life,[10],60 min
same,half-life,[11],30 min
same,half-life,[12],8.4 min
same,half-life,[13],38 h
same,half-life,[14],240 min
same,half-life,[15],60 min
same,half-life,[16],27 min
same,IC50,MKN-74 [17],24.9 µM
same,IC50,"MKN-74 [18]; Homo sapiens, MKN-74, 48 h",0.15 µM
same,T/C,Mus musculus [19],311%
same,T/C,Mus musculus [20],333%
same,T/C,Mus musculus [21],300%
same,T/C,Mus musculus [22],300%
same,Weight change,Mus musculus [22],0.3 g
same,IC50,SBC-5 [23],7.14 µM
same,IC50,"SBC-5 [24]; Homo sapiens, SBC-5, 48 h",0.222 µM
same,IC50,WiDr [25],16.5 µM
same,IC50,"WiDr [26]; Homo sapiens, WiDr, 48 h",0.157 µM
same,half-life,[27],21 min
N#C[C@H]1[C@H](O)[C@@H](CO)O[C@H]1n1ccc(N)nc1=O (stereo in doubt; form 2) [TAS-109],IC50,MKN-74 [17],265 µM
same,IC50,MKN-74 [18]; mkn-74,0.206 µM
same,T/C,Mus musculus [19],180%
same,Weight change,Mus musculus [19],0.7 g
same,T/C,Mus musculus [20],203%
same,Weight change,Mus musculus [20],0.9 g
same,T/C,Mus musculus [21],164%
same,Weight change,Mus musculus [21],0.9 g
same,T/C,Mus musculus [22],138%
same,Weight change,Mus musculus [22],1.6 g
same,IC50,SBC-5 [23],7.14 µM
same,IC50,SBC-5 [24]; sbc-5,0.367 µM
same,IC50,WiDr [25],16.5 µM
same,IC50,WiDr [26]; widr,0.306 µM
